Screens: PubChem, several laboratories
NR2E3 ag-1 = agonists of human NR2E3 nuclear receptor. Q9Y5X4. CHO-S Gal4-NCOR/VP16-NR2E3 two-hybrid, luciferase. inhibition of corepressor binding, % at 3.98 µM. 360,000 tested, 0.35% active;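 active means inhibition above the mean of all tested compounds plus 3 SD, cut at about 70% in these data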;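 further: 0% = DMSO with NR2E3 transfected cells and 100% = cells lacking NR2E3 construct; higher means lower luciferase signal from less NR2E3 corepressor binding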
NR1D1 modulator = Rev-erb alpha (human) modulation; Rev-erbα–FITC-DNA binding, fluorescence polarization, 90 min; 370,000 tested, 0.79% active; activity, % at 10 µM; AID 1259318;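 active means activity above about 14%, limit read from the data; passing the limit was not always enough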;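 further: 0% = DMSO wells with 35 nM protein and 100% = DMSO wells with 750 nM protein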
Target sequence (P20393 whole entry, looked up): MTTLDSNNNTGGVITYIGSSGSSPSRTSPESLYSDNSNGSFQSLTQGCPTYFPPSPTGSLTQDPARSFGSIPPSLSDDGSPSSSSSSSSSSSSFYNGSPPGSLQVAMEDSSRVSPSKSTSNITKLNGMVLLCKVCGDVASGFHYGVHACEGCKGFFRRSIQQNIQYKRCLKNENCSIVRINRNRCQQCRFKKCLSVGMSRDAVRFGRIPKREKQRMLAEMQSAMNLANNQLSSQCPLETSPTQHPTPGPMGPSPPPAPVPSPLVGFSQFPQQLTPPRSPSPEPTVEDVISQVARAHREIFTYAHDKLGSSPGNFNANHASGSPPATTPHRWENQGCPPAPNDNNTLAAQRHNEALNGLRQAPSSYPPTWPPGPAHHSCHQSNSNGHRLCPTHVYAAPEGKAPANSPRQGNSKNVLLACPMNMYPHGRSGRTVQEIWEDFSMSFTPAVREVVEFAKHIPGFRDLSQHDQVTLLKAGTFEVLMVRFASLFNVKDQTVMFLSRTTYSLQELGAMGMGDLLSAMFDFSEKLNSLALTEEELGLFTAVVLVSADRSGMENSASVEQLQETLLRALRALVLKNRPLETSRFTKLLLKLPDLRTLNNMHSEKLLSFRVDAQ
NR2E3 ag-2 = NR2E3 (human) agonism. Q9Y5X4. GST-NR2E3/biotin-RetCOR TR-FRET, 1536-well. inhibition of corepressor binding, % at 4.78 µM. 320,000 tested, 0.12% active;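 active means percent inhibition above the cutoff of mean plus 3 SD of all tested compounds, set per screening campaign, cut at about 20% in these data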;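 further: 0% = DMSO wells and 100% = biotin wells as full block of FRET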
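Material: NR2E3–RetCOR corepressor complex / Amount: 1.35 nM GST-NR2E3 / Medium: Tris pH 7.5 / Compound: single nominal compound dose of 4.8 µM / Incubation: 5 h at 4 °C / Technique: TR-FRET, Eu(K)-anti-GST donor, streptavidin-D2 acceptor, ex 340, em 617/671 nm / Read-out basis: percent loss of FRET ratio relative to control wells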
PG9 Ab binder = small molecules binding HIV-1 gp120 antibody PG9; AID 624416; 360,000 tested, 0.43% active; TR-FRET gp120-PG9 antibody binding; inhibition, % at 6.7 µM; in the data active means inhibition above about 8.5%
MT1-MMP act inh = blocks activation of human MT1-MMP; P50281; HT1080 RFP-PRO-GFP cells, GFP/RFP ratio fluorescence, overnight; percent of plate control window, DMSO zero; GFP/RFP ratio change, % at 20 µM; 360,000 tested, 0.061% active;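 active means GFP/RFP ratio change of at least 30% with cell ATP level not reduced by more than half and red fluorescence within 50% of control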
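Assay system – RFP-PRO-GFP reporter HT1080 cells · Compound dosing – single dose of 20 µM compound, 1% DMSO final · Incubation – overnight compound exposure at 37 °C · Measure – GFP/RFP fluorescence ratio · Benchmarks – DMSO wells and RFP-L50D-GFP cells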
SKN-1 inh = inhibitors of C. elegans SKN-1; C. elegans VP596 Pgst-4::GFP/RFP ratio, acrylamide-induced, 24 h; inhibition, % at 21.8 µM; 360,000 tested, 0.49% active;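 active means interference check ratio from 0.5 to 1.5 plus GFP to RFP signal ratio inhibition reaching or exceeding a fixed threshold, cut at about 30% in these data, passing the limit was not always enough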
NR2E3 ag confirm = NR2E3 agonism confirmed in two-hybrid assay | shares compounds with NR2E3 ag-1 | CHO-S mammalian two-hybrid NR2E3-NCOR, luciferase luminescence | inhibition, % at 3.98 µM | 2,300 tested, 51% active | AID 624378;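 active means average inhibition above a cutoff equal to the mean inhibition of all tested compounds plus one SD, cut at about 70% in these data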;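 further: 0% = DMSO in NR2E3 cells and 100% = DMSO in cells lacking NR2E3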
GAL4-VP16 luc = GAL4-VP16 reporter inhibition in NR2E3 agonist counterscreen | CHO-S GAL4-VP16 luciferase reporter, luminescence | inhibition, % at 3.98 µM | AID 624379 | shares compounds with NR2E3 ag-1 | 2,300 tested, 29% active;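 active means mean inhibition above a cutoff equal to the average over all tested compounds plus one standard deviation, cut at about 70% in these data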;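 further: luciferase from a UAS reporter driven by GAL4-VP16 transactivation; 0% = DMSO with VP16-transfected cells and 100% = DMSO with cells lacking VP16; higher means less reporter light so more repression of VP16 activity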
Active calls of the source: *; . = no result shown. Only some compounds are listed: those with a hit (about 1.9% of all), similar ones and a draw of the others.

SMILES	NR2E3 ag-1	NR1D1 modulator	NR2E3 ag-2	PG9 Ab binder	MT1-MMP act inh	SKN-1 inh	NR2E3 ag confirm	GAL4-VP16 luc
CCC1(CC)C(=O)C(C)(C)C(=O)OC1c1ccccn1 (stereo not given)	91.7*	-1.8	0.0	-1.6	4.9	8.2	19.0	14.8
CC(C)(C)c1ccc(NC(=S)NCc2cccs2)cc1	69.6	0.0	-0.4	0.1	3.5	8.0	64.3	40.0
CCCCNc1cccc2c1S(=O)(=O)N[C@@H](CC(C)C)CO2	.	-4.4	.	0.1	.	.	.	.
COc1cccc(OCc2nc3ccccc3[nH]2)c1	-88.6	-5.2	2.4	-1.4	3.6	-9.8	.	.
C=CCN=c1scc(-c2ccc(F)cc2)n1/N=C/c1ccccn1	-104.3	0.7	-2.2	0.3	0.7	28.8	.	.
c1ccc2c(c1)OCC(CNCC1COc3ccccc3O1)O2 (stereo not given)	-8.2	1.2	0.1	-0.2	3.4	12.8	.	.
CC(=O)NC(c1ccccc1)c1cc([N+](=O)[O-])c2cccnc2c1O (stereo not given)	57.2	4.5	-8.2	0.1	3.5	10.8	93.7*	30.7
COc1ccc(C2Nc3cccc4cccc(c34)N2)cc1Br	-36.3	0.3	1.4	-4.8	-2.9	21.2	.	.
CC(C)(C)c1ccc(-c2n[nH]c(=S)n2C2CCCC2)cc1	64.8	0.8	-1.4	0.0	-0.9	1.7	71.7*	61.0
Cc1ccc2sc(N3CCN(C(=O)C4=COCCO4)CC3)nc2c1C	59.0	-6.8	-0.7	0.7	0.1	-11.6	60.5	38.0
Cc1cccc(C2(c3cccc(C)c3)CC2C(=O)Nc2ccc([N+](=O)[O-])cc2O)c1 (stereo not given)	86.3*	2.7	-4.0	1.2	-14.1	6.7	74.0*	66.9
COc1cccc(CNC(=O)[C@@H]2CCCN2C(=O)[C@H]2CCCCN2C(=O)c2cccc3ccccc23)c1	85.7*	.	.	.	-0.1	-15.3	80.7*	63.2
O=C(Nc1ccccc1N1CCCCC1)C1=COCCO1	-15.1	1.8	4.3	0.0	-6.8	14.9	.	.
COC(=O)c1cc(CSc2nnc(NC3CCCCC3)s2)oc1C	57.5	-5.1	0.8	-1.1	6.8	-21.8	60.2	57.6
COc1ccc(OC(=O)COc2ccc(C)cc2)cc1	-28.3	-1.6	3.3	0.0	-2.4	3.9	.	.
O=C(Nc1nnc(SCc2ccc(F)cc2)s1)c1ccccn1	64.9	-0.6	.	0.4	13.6	29.2	48.9	4.7
COc1ccc2oc(C(=O)OCC(=O)N3CCN(S(=O)(=O)c4ccc(C)cc4)CC3)c(C)c2c1	70.2*	7.7	2.8	-0.5	-2.7	-6.5	85.8*	72.3*
COC(=O)Cc1ccc(NC(=O)c2ccccc2Cl)cc1	-13.7	5.6	4.3	0.0	4.1	3.9	.	.
COCCNC(=O)C1CCC(CNS(=O)(=O)c2cccc3nsnc23)CC1 (stereo not given)	-12.6	-7.0	-1.2	-1.5	0.3	-0.4	.	.
O=C(NNC(=O)c1ccccc1F)c1cccc(S(=O)(=O)N2CCc3ccccc32)c1	81.5*	11.0	.	0.1	3.0	-1.7	84.6*	72.0*
O=C(c1ccc(O)c(Br)c1)c1cc(Br)ccc1O	85.0*	-1.8	.	-2.2	-0.2	4.5	96.2*	74.2*
CC(C)(C)c1ccc(-n2ncc3c2CCCC3NC(=O)CCN2CCCO2)cc1 (stereo not given)	66.2	-0.3	0.7	-0.2	7.3	-10.7	-9.3	40.8
CC1=CC(C)(C)N2C(=O)C3(NCCc4c3[nH]c3ccccc43)c3cc(C)cc1c32 (stereo not given)	57.0	2.8	-0.5	-2.5	-14.2	-4.8	12.2	6.3
Clc1ccc(-c2noc(CSc3nnc(-c4ccncc4)n3-c3ccccc3)n2)cc1	63.8	6.0	4.1	1.8	-1.1	4.3	61.5	30.6
COc1cc(/C=N/NC(=O)c2sc(N)c(C#N)c2C)cc(Br)c1O	59.9	5.1	-2.5	-7.6	-1.6	-0.2	4.1	-6.4
